Experimental data taken from paper PMC3016151 (Investigational New Drugs, 2009).

Columns and labels:
[1] = phase I and pharmacological study; cited from earlier work
[2] = test system: adenosine triphosphate binding cassette (ABC) B1 (ABCB1) transporter; conditions: in vitro studies; data on file at Bayer Pharmaceuticals Corporation; cited from earlier work
[3] = test system: patients with advanced or metastatic solid tumors; assay: Telatinib-induced toxicity in phase I patients; format: in vivo, human
In short: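 Patients with advanced or metastatic solid tumours (ECOG ≤2) took test compound orally, od or bid, continuously (20 mg od to 1,500 mg bid). Adverse events were graded by NCI-CTC v3.0 over all treatment cycles. KDR and FLT4 SNPs were TaqMan-genotyped on a dynamic array using DNA from residual frozen blood. Toxicity was compared by two-sided chi-square (3×2 genotype; 2×2 carrier vs noncarrier).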

[4] = Pharmacokinetics of telatinib in phase I patients; format: in vivo, human; conditions: for Dose normalized AUC, mean: cycle 1 day 14, 150 mg tablets
[5] = all treatment cycles, 33 patients, all dose levels

Which results are given for `CNC(=O)c1cc(COc2nnc(Nc3ccc(Cl)cc3)c3ccoc23)ccn1` [telatinib, Telatinib]?
AUC(0–12) interpatient variability, % coefficient of variation [1]: 20–150%; Cmax interpatient variability, % coefficient of variation [1]: 20–150%; dose proportionality of pharmacokinetics [1]: dose proportional; substrate of the ABCB1 transporter [2]: weak substrate; Grade 3–4 toxicity, number of patients ([3]; 33 patients): 3 patients; Hypertension (most frequently observed side-effect), number of patients ([3]; 33 patients, unrelated to dose): 7 n; Toxicity: any toxicity grade 1–4 all cycles, No (number of patients) ([3]; FLT4 1480A>G genotype AA): 7; Toxicity: any toxicity grade 1–4 all cycles, Yes (number of patients) ([3]; FLT4 1480A>G genotype AA): 20; Toxicity: any toxicity grade 1–4 all cycles, No (number of patients) ([3]; FLT4 1480A>G genotype AG): 3; Toxicity: any toxicity grade 1–4 all cycles, Yes (number of patients) ([3]; FLT4 1480A>G genotype AG): 3; Toxicity: any toxicity grade 1–4 all cycles, No (number of patients) ([3]; FLT4 2670C>G genotype CC): 6; Toxicity: any toxicity grade 1–4 all cycles, Yes (number of patients) ([3]; FLT4 2670C>G genotype CC): 11; Toxicity: any toxicity grade 1–4 all cycles, No (number of patients) ([3]; FLT4 2670C>G genotype CG): 3; Toxicity: any toxicity grade 1–4 all cycles, Yes (number of patients) ([3]; FLT4 2670C>G genotype CG): 9; Toxicity: any toxicity grade 1–4 all cycles, No (number of patients) ([3]; FLT4 2670C>G genotype GG): 1; Toxicity: any toxicity grade 1–4 all cycles, Yes (number of patients) ([3]; FLT4 2670C>G genotype GG): 3; Toxicity: any toxicity grade 1–4 all cycles, No (number of patients) ([3]; KDR 1192G>A genotype CC): 5; Toxicity: any toxicity grade 1–4 all cycles, Yes (number of patients) ([3]; KDR 1192G>A genotype CC): 19; Toxicity: any toxicity grade 1–4 all cycles, No (number of patients) ([3]; KDR 1192G>A genotype TC): 4; Toxicity: any toxicity grade 1–4 all cycles, Yes (number of patients) ([3]; KDR 1192G>A genotype TC): 4; Toxicity: any toxicity grade 1–4 all cycles, No (number of patients) ([3]; KDR 1192G>A genotype TT): 1; Toxicity: any toxicity grade 1–4 all cycles, Yes (number of patients) ([3]; KDR 1192G>A genotype TT): 0; Toxicity: any toxicity grade 1–4 all cycles, No (number of patients) ([3]; KDR 1719A>T genotype AA): 1; Toxicity: any toxicity grade 1–4 all cycles, Yes (number of patients) ([3]; KDR 1719A>T genotype AA): 1; Toxicity: any toxicity grade 1–4 all cycles, No (number of patients) ([3]; KDR 1719A>T genotype TA): 4; Toxicity: any toxicity grade 1–4 all cycles, Yes (number of patients) ([3]; KDR 1719A>T genotype TA): 9; Toxicity: any toxicity grade 1–4 all cycles, No (number of patients) ([3]; KDR 1719A>T genotype TT): 5; Toxicity: any toxicity grade 1–4 all cycles, Yes (number of patients) ([3]; KDR 1719A>T genotype TT): 13; Toxicity: any toxicity grade 1–4 all cycles, No (number of patients) ([3]; KDR -604T>C genotype CC): 3; Toxicity: any toxicity grade 1–4 all cycles, Yes (number of patients) ([3]; KDR -604T>C genotype CC): 7; Toxicity: any toxicity grade 1–4 all cycles, No (number of patients) ([3]; KDR -604T>C genotype CT): 5; Toxicity: any toxicity grade 1–4 all cycles, Yes (number of patients) ([3]; KDR -604T>C genotype CT): 13; Toxicity: any toxicity grade 1–4 all cycles, No (number of patients) ([3]; KDR -604T>C genotype TT): 2; Toxicity: any toxicity grade 1–4 all cycles, Yes (number of patients) ([3]; KDR -604T>C genotype TT): 3; Any toxicity grade 1–4, patients [3, 5]: 23 (70) n (%); Any toxicity grade 3 or 4, patients [3, 5]: 3 (9) n (%); Hypertension grade 1–4, patients [3, 5]: 7 (21) n (%); Hypertension grade 3 or 4, patients [3, 5]: 2 (6) n (%); any grade 1–4 toxicity, number of patients ([3]; during all treatment cycles): 23 out of 33 patients; any grade 1–4 toxicity, share of patients ([3]; during all treatment cycles, 33 patients): 70%; Dose normalized AUC, mean ([4]; ABCB1 1236C>T genotype CC, n=9): 7.84; Dose normalized AUC, mean ([4]; ABCB1 1236C>T genotype CT, n=15): 11.60; Dose normalized AUC, mean ([4]; ABCB1 1236C>T genotype TT, n=5): 4.82; Dose normalized AUC, mean ([4]; ABCB1 2677G>A/T genotype GG, n=9): 7.84; Dose normalized AUC, mean ([4]; ABCB1 2677G>A/T genotype TG, n=15): 11.60; Dose normalized AUC, mean ([4]; ABCB1 2677G>A/T genotype TT, n=5): 4.82; Dose normalized AUC, mean ([4]; ABCB1 3435C>T genotype CC, n=7): 7.30; Dose normalized AUC, mean ([4]; ABCB1 3435C>T genotype CT, n=16): 11.10; Dose normalized AUC, mean ([4]; ABCB1 3435C>T genotype TT, n=6): 6.65; Dose normalized AUC, mean ([4]; ABCB1 -129T>C genotype CC, n=1): 11.79; Dose normalized AUC, mean ([4]; ABCB1 -129T>C genotype TC, n=2): 15.65; Dose normalized AUC, mean ([4]; ABCB1 -129T>C genotype TT, n=26): 8.67; Dose normalized AUC, mean ([4]; ABCC1 825T>C genotype TC, n=11): 10.90; Dose normalized AUC, mean ([4]; ABCC1 825T>C genotype TT, n=18): 8.26; Dose normalized AUC, mean ([4]; ABCC1 1062T>C genotype CC, n=2): 13.45; Dose normalized AUC, mean ([4]; ABCC1 1062T>C genotype TC, n=10): 9.95; Dose normalized AUC, mean ([4]; ABCC1 1062T>C genotype TT, n=17): 8.36; Dose normalized AUC, mean ([4]; ABCC1 2012G>T genotype GG, n=24): 8.80; Dose normalized AUC, mean ([4]; ABCC1 2012G>T genotype GT, n=4): 13.46; Dose normalized AUC, mean ([4]; ABCC1 2012G>T genotype TT, n=1): 3.63; Dose normalized AUC, mean ([4]; ABCC1 rs129081 genotype CC, n=5): 10.22; Dose normalized AUC, mean ([4]; ABCC1 rs129081 genotype GC, n=15): 10.44; Dose normalized AUC, mean ([4]; ABCC1 rs129081 genotype GG, n=9): 6.77; Dose normalized AUC, mean ([4]; ABCG2 346G>A genotype AG, n=4): 6.00; Dose normalized AUC, mean ([4]; ABCG2 346G>A genotype GG, n=25): 9.78; Dose normalized AUC, mean ([4]; ABCG2 421C>A genotype CA, n=6): 10.48; Dose normalized AUC, mean ([4]; ABCG2 421C>A genotype CC, n=23): 8.95; Dose normalized AUC(0–12), mean (range) ([4]; oral, cycle 1 day 14 (steady-state), AUC(0–12)/actual dose): 9.26 (0.98–34.60) µg.hr/L per mg of dose
